iPSC survival up = hiPSC single-cell survival enhancement; ATPlite luminescence; 100% = ROCK inhibitor wells, 0% = DMSO; survival enhancement, % at 20 µM; hit rate 0.044% among 360,000; AID 602274; in the data active = survival enhancement above about 18%;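 note: cells exposed to compounds for 16 hours before the ATP read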
ABCB6 inh MLPCN = human ABCB6 transporter inhibition | fluorescence ratio to DMSO, % at 10 µM | K562-ABCB6 porphyrin accumulation, flow cytometry, 1 h; hits give low values | AID 602162 | Q9NP58 | hit rate 0.19% among 360,000;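 active = fluorescence ratio to DMSO below 75%, the collection mean minus 3 SD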;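 note: signal is porphyrin accumulated inside mitochondria; 100% equals median channel fluorescence of DMSO control wells; lower ratio means ABCB6 inhibition with less porphyrin fluorescence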
SENP1 FRET inh = SENP1 (human) catalytic domain inhibition. hit rate 0.21% among 360,000. inhibition, % at 10 µM. recombinant SENP1 catalytic domain, CyPet-SUMO1-YPet FRET cleavage. AID 624204;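 active = inhibition at least 30% at 10 µM, raw YFP signal under a set limit, fluorescence ratio 0.5 to 1.5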;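 note: 0% = enzyme with DMSO and 100% = no enzyme wells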
Target sequence (Q9P0U3 419-644 limits assumed): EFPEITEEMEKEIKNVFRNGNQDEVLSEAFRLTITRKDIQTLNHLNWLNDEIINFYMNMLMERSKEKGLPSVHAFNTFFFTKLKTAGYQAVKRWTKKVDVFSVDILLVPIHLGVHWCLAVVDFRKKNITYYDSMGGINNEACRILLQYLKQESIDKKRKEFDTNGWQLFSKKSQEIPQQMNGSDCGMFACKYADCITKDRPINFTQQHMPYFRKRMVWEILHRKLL
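Assay system – human recombinant His6-tagged SENP1 catalytic domain enzyme · Input – SENP1 enzyme, 20 pM final · Buffer or medium – Tris pH 8 buffer plus EDTA, NaCl, BME, BSA, NP40, catalase · Schedule – 50 min reaction at room temperature · Technique – FRET read of cyan and yellow fluorescence · Control set – no-enzyme wells low, DMSO-plus-enzyme wells high control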
FAS TE block = inhibitors of human fatty acid synthase thioesterase domain | P49327 | recombinant FAS-TE, OMFH fluorogenic substrate, fluorescence endpoint | inhibition, % at 15 µM | hit rate 0.67% among 360,000 | AID 602261;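 active = compounds whose normalised, plate-corrected inhibition of enzyme fluorescence in the single-dose primary screen is 50% or more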;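 note: 0% = DMSO with enzyme and 100% = substrate without enzyme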
* marks the source's active call; other numbers are inactive results; i = inactive; . = not tested or not shown. In the library only some 1.1% were active in any assay of this set; here they are far more common.

SMILES	iPSC survival up	ABCB6 inh MLPCN	SENP1 FRET inh	FAS TE block
CC1Cc2cc(/C(O)=C3/C(=O)C(=O)N(CCN4CCOCC4)C3c3ccc([N+](=O)[O-])cc3)ccc2O1 (stereo not drawn)	-0.4	98.0	0.4	11.8
O=C(CN1CCOCC1)N1CCOCC1	5.1	97.0	1.8	-15.5
CCOc1ccc(/C(O)=C2/C(=O)C(=O)N(CCCN3CCOCC3)C2c2ccc(C)cc2)cc1C (stereo not drawn)	-0.4	92.0	-6.0	3.8
O=C(c1ccco1)N1CCCC(c2nc3c(nnn3Cc3cccc(Cl)c3)c(=O)[nH]2)C1 (stereo not drawn)	0.0	168.0	-0.3	2.6
CCc1noc(C)c1C(=O)OCC(=O)c1ccccc1OC	-0.5	90.0	0.4	8.6
CCc1ccc2[nH]c(O)c(N=Nc3nc(-c4ccccc4)cs3)c2c1	2.9	105.0	32.7*	7.8
CC(C)(C)c1nnc2sc(SCC(=O)c3ccc(Cl)cc3)nn2c1=O	-1.1	91.0	2.3	50.8*
COc1cc(OC)c(N(C)C(=O)c2cn(C)c(=O)c3cc(OC)c(OC)cc23)cc1Cl	-0.3	99.0	2.4	-3.3
CCC(=O)C1CCCN(C(=O)c2cccc(OC3CCN(S(C)(=O)=O)CC3)c2)C1 (stereo not drawn)	-0.4	98.0	-0.7	-7.3
O=C1/C(=C/c2ccc(O)c(O)c2)SC(=S)N1Nc1ccccc1	-1.7	183.0	35.7*	19.4
O=C(CCn1nc(-c2ccc(Cl)cc2)ccc1=O)N1CCN(c2ccccc2)CC1	1.1	99.0	0.7	51.3*
O=C(N/N=C\c1cc(Cl)ccc1O)c1ccc(S(=O)(=O)N2CCCCC2)cc1	-2.0	99.0	51.0*	8.1
COc1ccc(N=C2S/C(=C\c3ccc(N4CCOCC4)o3)C(=O)N2CCc2c[nH]c3ccccc23)cc1	40.4*	i	-20.1	-38.0
Cc1ccc(O)c(NC(=O)c2cc(C)no2)c1	0.7	95.0	-0.8	-1.1
Cn1c(/C=C/c2ccc(Cl)cc2)c([N+](=O)[O-])c(=O)n(C)c1=O	2.0	99.0	34.1*	13.8
CCOc1cc(C2C(C#N)=C(N)OC(C)=C2C(C)=O)c(Br)c(Br)c1OC(C)C (stereo not drawn)	-0.2	90.0	-11.4	71.5*
O=C(COC(=O)CSc1ccc([N+](=O)[O-])cc1)NCCC1=CCCCC1	-0.6	99.0	3.3	2.6
COc1cc(NC(=O)C(C)(C)C)c(C(=O)OCC(=O)Nc2cc(C)on2)cc1OC	-1.9	89.0	1.7	-7.0
Cc1cccc([C@@H]2[C@@H]3C(=O)N(Cc4ccccc4)C(=O)[C@@H]3[C@]3(C)C(=O)N(c4ccc(C(F)(F)F)cc4)C(=O)N23)c1	0.1	96.0	0.2	81.3*
COc1ccc(/C=C/c2c([N+](=O)[O-])c(=O)n(C)c(=O)n2C)cc1OC	4.3	94.0	-2.7	-3.4
COc1cc2c(Cc3ccccc3)cncc2cc1O	-0.4	95.0	1.3	-8.3
CC1CCN(S(=O)(=O)c2cc3c4c(c2)C(C)C(=O)N4CCC3)CC1 (stereo not drawn)	-0.1	100.0	-2.2	-2.9
COc1cc(C(=O)c2nccc3cc(OC)c(OC)cc23)c([N+](=O)[O-])cc1OC	-0.6	97.0	39.0*	18.5
O=C(Cc1c(F)c(F)c(F)c(F)c1F)Nc1nc(-c2ccccc2)cs1	0.5	95.0	0.7	22.8
COc1ccc(NC(=O)C2CCN(S(=O)(=O)c3ccc(C)cc3)CC2)cc1OC	0.1	74.0*	-0.2	-7.3
SMILES	iPSC survival up	ABCB6 inh MLPCN	SENP1 FRET inh	FAS TE block
O=C(O)c1ccc(N/N=C/C=C/c2ccc([N+](=O)[O-])o2)cc1	0.0	271.0	77.6*	-33.0
Cc1ccc(S(=O)(=O)N[C@H](C(=O)OCC(=O)NC(=O)NCc2ccco2)C(C)C)cc1	24.3*	102.0	3.5	-3.8
Cc1ccc2nc(NC(=O)CCn3c(=O)sc4ccccc43)sc2c1	-2.1	72.0*	2.2	16.5
CCn1cc(C(=O)NC2CCCc3c2cnn3-c2cccc(C)c2C)cn1 (stereo not drawn)	-0.1	65.0*	0.9	-3.3
CN(C)CCN(C(=O)c1ccc2ccccc2c1)c1nc2cc3c(cc2s1)OCO3	19.1*	95.0	0.1	15.7
CCCCCCCCCCCC1=C(O)C(=O)C=C(O)C1=O	-0.8	102.0	4.5	61.5*
O=C(NCc1ccc2c(c1)OCO2)c1nc(S(=O)(=O)Cc2ccccc2)ncc1Cl	1.4	53.0*	0.1	37.5
O=C1c2cc([N+](=O)[O-])ccc2-c2cc(Br)c(N=C(NO)C(F)(F)F)cc21	2.0	109.0	68.8*	-149.2
O=C(Nc1cccc(OC(F)(F)F)c1)C1Cc2c(-c3ccc(Cl)cc3)ccnc2O1 (stereo not drawn)	-1.4	91.0	1.3	32.1
CCN(CC)CCNc1ccc(C)c2sc3ccc(O)cc3c(=O)c12	-4.2	198.0	38.9*	-3.8
COc1ccc(NC(=O)/C(Cl)=C(/Cl)S(=O)(=O)Cc2ccccc2)cn1	12.9	60.0*	-0.6	38.5
O=C(OCn1ncc(Br)c(Br)c1=O)c1ccccc1Cl	35.2*	46.0*	2.3	37.8
CCNC(=O)C/C(C)=N/NC(=O)C1CCCCC1	2.1	49.0*	1.4	-7.1
O=C(Nc1nc2ccc([N+](=O)[O-])cc2s1)C1CCCO1 (stereo not drawn)	-1.9	92.0	-13.4	6.5
O=C(Nc1c(-c2ccccc2)[nH][nH]c1=O)c1cccs1	.	.	3.1	.
Cc1ccc(-c2nnc(Nc3ccc4c(c3)OCO4)c3ccccc23)cc1S(=O)(=O)NCCO	-0.4	103.0	1.2	0.1
COc1ccccc1CC(=O)Nc1ccc(S(=O)(=O)N(C)C2CCN(C)CC2)cc1	-0.5	95.0	2.0	-4.4
O=C(NN1C(=O)/C(=C\c2ccc(O)c([N+](=O)[O-])c2)SC1=S)c1ccccc1Cl	-1.0	92.0	33.2*	1.3
Cn1nc(CC(=O)Nc2ccc(N3CCN(C(=O)OC(C)(C)C)CC3)cc2)c2ccccc2c1=O	-2.2	30.0*	-1.6	-5.9
CCCCCN(C(=O)CCC(=O)OCC(=O)Nc1ccc(C)cc1F)c1c(N)n(CCCC)c(=O)[nH]c1=O	-0.5	96.0	0.0	-10.8
CCCCCN(C(=O)CCC(=O)OCC(=O)N(CC)c1ccccc1)c1c(N)n(CCCC)c(=O)[nH]c1=O	0.2	100.0	0.2	-9.4
Cc1cccc(NC(=O)COC(=O)CCCC2=NS(=O)(=O)c3ccccc3N2)c1	0.0	103.0	0.1	-6.0
COc1cccc2c1C(=O)c1c(O)c3c(c(O)c1C2=O)C[C@@](O)(C(=O)CO)C[C@@H]3O[C@H]1C[C@H](N)[C@H](O)[C@H](C)O1	-3.8	152.0	96.6*	-123.3
O=C(/C(N=Nc1cccc([N+](=O)[O-])c1)=C(/O)c1ccc(Br)cc1)C(F)(F)F	0.0	97.0	4.7	63.7*
Cc1ccc(C(=O)C(C)Oc2ccc3ccc(=O)oc3c2)cc1 (stereo not drawn)	-0.5	97.0	-6.1	22.5
O=C(NC1CCN(C(=O)Nc2cccc(Cl)c2)CC1)C1CCCCC1	-0.4	89.0	-0.1	-8.4
COc1cc(OC)cc(C(=O)N2CCN(C(=O)c3cccnc3)CC2)c1	0.2	93.0	2.1	-4.7
CCOC(=O)N1CCN(C(=O)CSC2=NS(=O)(=O)c3ccccc3N2)CC1	-0.6	102.0	-0.4	-5.9
